According to ChEMBL document CHEMBL1157912, “Impact of nature and length of linker incorporated in agonists on toll-like receptor 9-mediated immune responses” (J Med Chem, 2010):
Activity calls are given as the source filed them. The rule behind the calls is not given here.

Key:
[1] = target: T1, Toll-like receptor 9 (Homo sapiens) (UniProt Q9NR96); assay: Induction of TLR9-mediated immune stimulation in human PBMC assessed as RANTES production at 10 ug/ml after 24 hrs by luminex multiplex assay (RVb = 0.05 +/- 0.04 ng/ml)
T1 sequence (whole entry): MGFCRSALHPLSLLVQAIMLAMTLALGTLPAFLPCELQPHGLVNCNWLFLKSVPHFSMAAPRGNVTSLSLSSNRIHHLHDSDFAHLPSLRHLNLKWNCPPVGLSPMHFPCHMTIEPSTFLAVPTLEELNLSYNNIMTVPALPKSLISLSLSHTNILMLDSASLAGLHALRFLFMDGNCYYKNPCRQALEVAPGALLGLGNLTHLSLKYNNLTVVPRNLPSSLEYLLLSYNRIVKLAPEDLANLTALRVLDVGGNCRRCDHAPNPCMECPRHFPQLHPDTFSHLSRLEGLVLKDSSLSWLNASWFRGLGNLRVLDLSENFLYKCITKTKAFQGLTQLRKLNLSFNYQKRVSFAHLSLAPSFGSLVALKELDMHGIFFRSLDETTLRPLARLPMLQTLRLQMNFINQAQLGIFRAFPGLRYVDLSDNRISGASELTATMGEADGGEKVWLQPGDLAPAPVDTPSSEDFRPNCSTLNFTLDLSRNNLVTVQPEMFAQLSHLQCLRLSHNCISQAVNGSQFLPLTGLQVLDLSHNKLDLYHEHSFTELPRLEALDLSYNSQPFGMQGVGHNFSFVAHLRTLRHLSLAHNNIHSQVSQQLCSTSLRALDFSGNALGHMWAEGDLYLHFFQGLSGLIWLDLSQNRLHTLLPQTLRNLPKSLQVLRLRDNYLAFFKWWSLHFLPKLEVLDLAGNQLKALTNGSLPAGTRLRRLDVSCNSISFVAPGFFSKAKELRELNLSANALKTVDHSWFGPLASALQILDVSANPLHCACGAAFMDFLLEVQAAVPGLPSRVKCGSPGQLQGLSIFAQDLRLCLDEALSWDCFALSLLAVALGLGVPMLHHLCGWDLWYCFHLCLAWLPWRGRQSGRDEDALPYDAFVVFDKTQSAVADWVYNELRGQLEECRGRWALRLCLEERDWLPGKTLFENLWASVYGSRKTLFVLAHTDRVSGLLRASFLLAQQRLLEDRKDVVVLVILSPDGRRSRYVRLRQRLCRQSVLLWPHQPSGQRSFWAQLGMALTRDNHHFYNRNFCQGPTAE

Mus musculus = assay: Immunostimulatory activity in C57BL/6 mouse assessed as increase in serum IL12 level at 1 mg/kg, sc after 2 hrs by ELISA; assay type: functional, organism-based; parameters: dose 1 mg/kg
How it was run: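 Female C57BL/6 mice (n=3) received a single subcutaneous agonist dose of 1 mg/kg. Blood was taken by retro-orbital bleeding 2 h later, and serum IL-12 was measured by sandwich ELISA. Values are the mean of three mice ± SD.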

[2] = target: T1, Toll-like receptor 9 (Homo sapiens); assay: Induction of TLR9-mediated immune stimulation in human PBMC assessed as IL2R production at 2 ug/ml after 24 hrs by luminex multiplex assay (RVb = 0.02 +/- 0.01 ng/ml)
[3] = target: T1, Toll-like receptor 9 (Homo sapiens); assay: Induction of TLR9-mediated immune stimulation in human PBMC assessed as IL1Ralpha production at 2 ug/ml after 24 hrs by luminex multiplex assay (RVb = 0.12 +/- 0.03 ng/ml)
[4] = target: T1, Toll-like receptor 9 (Homo sapiens); assay: Induction of TLR9-mediated immune stimulation in human PBMC assessed as MIP1alpha production at 2 ug/ml after 24 hrs by luminex multiplex assay (RVb = 0.01 ng/ml)
[5] = target: T1, Toll-like receptor 9 (Homo sapiens); assay: Induction of TLR9-mediated immune stimulation in human PBMC assessed as IL2R production at 10 ug/ml after 24 hrs by luminex multiplex assay (RVb = 0.02 +/- 0.01 ng/ml)
[6] = target: T1, Toll-like receptor 9 (Homo sapiens); assay: Induction of TLR9-mediated immune stimulation in human PBMC assessed as IP10 production at 10 ug/ml after 24 hrs by luminex multiplex assay (RVb = 0.00 ng/ml)
[7] = target: T1, Toll-like receptor 9 (Homo sapiens); assay: Induction of TLR9-mediated immune stimulation in human PBMC assessed as IL6 production at 2 ug/ml after 24 hrs by luminex multiplex assay (RVb = 0.01 ng/ml)
[8] = target: T1, Toll-like receptor 9 (Homo sapiens); assay: Induction of TLR9-mediated immune stimulation in human PBMC assessed as IL12 production at 10 ug/ml after 24 hrs by luminex multiplex assay (RVb = 0.00 ng/ml)
[9] = target: T1, Toll-like receptor 9 (Homo sapiens); assay: Induction of TLR9-mediated human B cell proliferation assessed as [3H]thymidine uptake after 56 hrs by scintillation counting
How it was run: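 B cells were purified from human PBMCs (healthy volunteers), about 1 × 10⁵ cells, and stimulated with various agonist concentrations for 56 h. Cells were then pulsed with 0.75 μCi [³H]-thymidine and harvested 16 h later. Incorporation was counted by scintillation and reported as cpm.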

[10] = target: T1, Toll-like receptor 9 (Homo sapiens); assay: Induction of TLR9-mediated immune stimulation in human PBMC assessed as RANTES production at 2 ug/ml after 24 hrs by luminex multiplex assay (RVb = 0.05 +/- 0.04 ng/ml)
[11] = target: T1, Toll-like receptor 9 (Homo sapiens); assay: Induction of TLR9-mediated immune stimulation in human PBMC assessed as IL12 production at 2 ug/ml after 24 hrs by luminex multiplex assay (RVb = 0.00 ng/ml)

| Activity [1] [ng/mL] | Activity [2] [ng/mL] | Activity [3] [ng/mL] | Activity [4] [ng/mL] | Activity [5] [ng/mL] | Activity [6] [ng/mL] | Activity [7] [ng/mL] | Activity [8] [ng/mL] | Activity [9] | Activity [10] [ng/mL] | Activity [11] [ng/mL] | Structure (SMILES) | Activity (Mus musculus) |
| --- | --- | --- | --- | --- | --- | --- | --- | --- | --- | --- | --- | --- |
| 0.98 | 0.09 | 16.4 | 0.16 | 0.12 | 0.99 | 0.54 | 0.2 | Dose-dependent effect | 0.69 | 0.16 | Cc1cn([C@H]2C[C@H](OCC[C@H](O)COP(=O)(S)O[C@H]3C[C@H](n4cc(C)c(=O)[nH]c4=O)O[C@@H]3COP(=O)(S)O[C@H]3[C@@H](O)[C@H](n4ccc(N)nc4=O)O[C@@H]3COP(=O)(S)O[C@H]3C[C@H](n4cc(C)c(=O)[nH]c4=O)O[C@@H]3COP(=O)(S)O[C@H]3C[C@H](n4cc(C)c(=O)[nH]c4=O)O[C@@H]3COP(=O)(S)O[C@H]3C[C@H](n4ccc5c(=O)[nH]c(N)nc54)O[C@@H]3COP(=O)(S)O[C@H]3[C@@H](O)[C@H](n4ccc(N)nc4=O)O[C@@H]3COP(=O)(S)O[C@H]3C[C@H](n4cc(C)c(=O)[nH]c4=O)O[C@@H]3COP(=O)(S)O[C@H]3[C@@H](O)[C@H](n4cnc5c(=O)[nH]c(N)nc54)O[C@@H]3COP(=O)(S)O[C@H]3C[C@H](n4cc(C)c(=O)[nH]c4=O)O[C@@H]3COP(=O)(S)O[C@H]3[C@@H](O)[C@H](n4ccc(N)nc4=O)O[C@@H]3COP(=O)(S)O[C@H]3C[C@H](n4cc(C)c(=O)[nH]c4=O)O[C@@H]3CO)[C@@H](COP(=O)(S)O[C@H]3[C@@H](O)[C@H](n4ccc(N)nc4=O)O[C@@H]3COP(=O)(S)O[C@H]3C[C@H](n4cc(C)c(=O)[nH]c4=O)O[C@@H]3COP(=O)(S)O[C@H]3C[C@H](n4cc(C)c(=O)[nH]c4=O)O[C@@H]3COP(=O)(S)O[C@H]3C[C@H](n4ccc5c(=O)[nH]c(N)nc54)O[C@@H]3COP(=O)(S)O[C@H]3[C@@H](O)[C@H](n4ccc(N)nc4=O)O[C@@H]3COP(=O)(S)O[C@H]3C[C@H](n4cc(C)c(=O)[nH]c4=O)O[C@@H]3COP(=O)(S)O[C@H]3[C@@H](O)[C@H](n4cnc5c(=O)[nH]c(N)nc54)O[C@@H]3COP(=O)(S)O[C@H]3C[C@H](n4cc(C)c(=O)[nH]c4=O)O[C@@H]3COP(=O)(S)O[C@H]3[C@@H](O)[C@H](n4ccc(N)nc4=O)O[C@@H]3COP(=O)(S)O[C@H]3C[C@H](n4cc(C)c(=O)[nH]c4=O)O[C@@H]3CO)O2)c(=O)[nH]c1=O (stereo partly specified) | Active |
| 1.15 | 0.03 | 8.94 | 0.05 | 0.12 | 0.02 | 0.31 | 0.17 | Dose-dependent effect | 0.31 | 0.14 | Cc1cn([C@H]2C[C@H](OCCC(O)CCOP(=O)(S)O[C@H]3C[C@H](n4cc(C)c(=O)[nH]c4=O)O[C@@H]3COP(=O)(S)O[C@H]3[C@@H](O)[C@H](n4ccc(N)nc4=O)O[C@@H]3COP(=O)(S)O[C@H]3C[C@H](n4cc(C)c(=O)[nH]c4=O)O[C@@H]3COP(=O)(S)O[C@H]3C[C@H](n4cc(C)c(=O)[nH]c4=O)O[C@@H]3COP(=O)(S)O[C@H]3C[C@H](n4ccc5c(=O)[nH]c(N)nc54)O[C@@H]3COP(=O)(S)O[C@H]3[C@@H](O)[C@H](n4ccc(N)nc4=O)O[C@@H]3COP(=O)(S)O[C@H]3C[C@H](n4cc(C)c(=O)[nH]c4=O)O[C@@H]3COP(=O)(S)O[C@H]3[C@@H](O)[C@H](n4cnc5c(=O)[nH]c(N)nc54)O[C@@H]3COP(=O)(S)O[C@H]3C[C@H](n4cc(C)c(=O)[nH]c4=O)O[C@@H]3COP(=O)(S)O[C@H]3[C@@H](O)[C@H](n4ccc(N)nc4=O)O[C@@H]3COP(=O)(S)O[C@H]3C[C@H](n4cc(C)c(=O)[nH]c4=O)O[C@@H]3CO)[C@@H](COP(=O)(S)O[C@H]3[C@@H](O)[C@H](n4ccc(N)nc4=O)O[C@@H]3COP(=O)(S)O[C@H]3C[C@H](n4cc(C)c(=O)[nH]c4=O)O[C@@H]3COP(=O)(S)O[C@H]3C[C@H](n4cc(C)c(=O)[nH]c4=O)O[C@@H]3COP(=O)(S)O[C@H]3C[C@H](n4ccc5c(=O)[nH]c(N)nc54)O[C@@H]3COP(=O)(S)O[C@H]3[C@@H](O)[C@H](n4ccc(N)nc4=O)O[C@@H]3COP(=O)(S)O[C@H]3C[C@H](n4cc(C)c(=O)[nH]c4=O)O[C@@H]3COP(=O)(S)O[C@H]3[C@@H](O)[C@H](n4cnc5c(=O)[nH]c(N)nc54)O[C@@H]3COP(=O)(S)O[C@H]3C[C@H](n4cc(C)c(=O)[nH]c4=O)O[C@@H]3COP(=O)(S)O[C@H]3[C@@H](O)[C@H](n4ccc(N)nc4=O)O[C@@H]3COP(=O)(S)O[C@H]3C[C@H](n4cc(C)c(=O)[nH]c4=O)O[C@@H]3CO)O2)c(=O)[nH]c1=O (stereo partly specified) | Active |
| 1.09 | 0.04 | 9.05 | 0.04 | 0.17 | 0.03 | 0.14 | 0.15 | Dose-dependent effect | 0.7 | 0.11 | Cc1cn([C@H]2C[C@H](OCCOCCOCCOCCOP(=O)(S)O[C@H]3C[C@H](n4cc(C)c(=O)[nH]c4=O)O[C@@H]3COP(=O)(S)O[C@H]3[C@@H](O)[C@H](n4ccc(N)nc4=O)O[C@@H]3COP(=O)(S)O[C@H]3C[C@H](n4cc(C)c(=O)[nH]c4=O)O[C@@H]3COP(=O)(S)O[C@H]3C[C@H](n4cc(C)c(=O)[nH]c4=O)O[C@@H]3COP(=O)(S)O[C@H]3C[C@H](n4ccc5c(=O)[nH]c(N)nc54)O[C@@H]3COP(=O)(S)O[C@H]3[C@@H](O)[C@H](n4ccc(N)nc4=O)O[C@@H]3COP(=O)(S)O[C@H]3C[C@H](n4cc(C)c(=O)[nH]c4=O)O[C@@H]3COP(=O)(S)O[C@H]3[C@@H](O)[C@H](n4cnc5c(=O)[nH]c(N)nc54)O[C@@H]3COP(=O)(S)O[C@H]3C[C@H](n4cc(C)c(=O)[nH]c4=O)O[C@@H]3COP(=O)(S)O[C@H]3[C@@H](O)[C@H](n4ccc(N)nc4=O)O[C@@H]3COP(=O)(S)O[C@H]3C[C@H](n4cc(C)c(=O)[nH]c4=O)O[C@@H]3CO)[C@@H](COP(=O)(S)O[C@H]3[C@@H](O)[C@H](n4ccc(N)nc4=O)O[C@@H]3COP(=O)(S)O[C@H]3C[C@H](n4cc(C)c(=O)[nH]c4=O)O[C@@H]3COP(=O)(S)O[C@H]3C[C@H](n4cc(C)c(=O)[nH]c4=O)O[C@@H]3COP(=O)(S)O[C@H]3C[C@H](n4ccc5c(=O)[nH]c(N)nc54)O[C@@H]3COP(=O)(S)O[C@H]3[C@@H](O)[C@H](n4ccc(N)nc4=O)O[C@@H]3COP(=O)(S)O[C@H]3C[C@H](n4cc(C)c(=O)[nH]c4=O)O[C@@H]3COP(=O)(S)O[C@H]3[C@@H](O)[C@H](n4cnc5c(=O)[nH]c(N)nc54)O[C@@H]3COP(=O)(S)O[C@H]3C[C@H](n4cc(C)c(=O)[nH]c4=O)O[C@@H]3COP(=O)(S)O[C@H]3[C@@H](O)[C@H](n4ccc(N)nc4=O)O[C@@H]3COP(=O)(S)O[C@H]3C[C@H](n4cc(C)c(=O)[nH]c4=O)O[C@@H]3CO)O2)c(=O)[nH]c1=O (stereo partly specified) | Active |
